Experimental data from ChEMBL document CHEMBL1139437, “Design, synthesis, and preliminary pharmacological evaluation of 4-aminopiperidine derivatives as N-type calcium channel blockers active on pain and neuropathic pain” (J Med Chem, 2004).

Key:
Mus musculus [1] = assay: Analgesic activity was evaluated in mouse hotplate test; expressed as licking latency after 30 min of treatment at a dose of 15 ug intracerebroventricularly; format: functional
Procedure, shortened: (§1)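 Male Swiss albino mice (23-30 g); icv injection of 5 μL (saline or H2O/DMSO 2:1) under brief anaesthesia. Paw-licking latency (s) on hot plate read before injection and every 15 min up to 60 min. Mice with pretest latency below 12 or over 18 s excluded; cutoff 45 s. Statistics against saline- or vehicle-treated controls.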

Mus musculus [2] = organism: Mus musculus; assay: Percentage analgesic efficacy when compared to morphine; format: functional; design: concentration or dose not given beside the values
Procedure, shortened: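 Male Swiss albino mice, hot-plate test, paw-licking latency; pretest 12–18 s required, cutoff 45 s. Icv injection of 5 μL under brief anaesthesia, in saline or H2O/DMSO 2:1, at maximal soluble dose. Latency read before and every 15 min after dosing. Efficacy = (peak latency − pretest) as % of the same value for morphine 10 μg/mouse icv; non-significant effects scored 0.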

Mus musculus [3] = assay: Analgesic activity was evaluated in mouse hotplate test; expressed as licking latency after 45 min of treatment at a dose of 15 ug intracerebroventricularly; format: functional; procedure, shortened: as §1
Mus musculus [4] = assay: Analgesic activity was evaluated in mouse hotplate test; expressed as licking latency after 15 min of treatment at a dose of 15 ug intracerebroventricularly; format: functional; procedure, shortened: as §1
Mus musculus [5] = assay: Analgesic activity was evaluated in mouse hotplate test; expressed as licking latency after 30 min of treatment at a dose of 25 ug intracerebroventricularly; format: functional; procedure, shortened: as §1
Mus musculus [6] = assay: Analgesic activity was evaluated in mouse hotplate test; expressed as licking latency after 15 min of treatment at a dose of 25 ug intracerebroventricularly; format: functional; procedure, shortened: as §1
Mus musculus [7] = assay: Analgesic activity was evaluated in mouse hotplate test; expressed as licking latency after 45 min of treatment at a dose of 25 ug intracerebroventricularly; format: functional; procedure, shortened: as §1
Mus musculus [8] = assay: Analgesic activity was evaluated in mouse hotplate test; expressed as licking latency after 15 min of treatment at a dose of 50 ug intracerebroventricularly; format: functional; procedure, shortened: as §1
Mus musculus [9] = assay: Analgesic activity was evaluated in mouse hotplate test; expressed as licking latency after 30 min of treatment at a dose of 50 ug intracerebroventricularly; format: functional; procedure, shortened: as §1
Mus musculus [10] = assay: Analgesic activity was evaluated in mouse hotplate test; expressed as licking latency after 45 min of treatment at a dose of 50 ug intracerebroventricularly; format: functional; procedure, shortened: as §1
Rattus norvegicus [11] = assay: Antihyperalgesic activity was evaluated in rat (dx) paw pressure test after 30 min at a dose of 50 ug intracerebroventricularly
Rattus norvegicus [12] = assay: Antihyperalgesic activity was evaluated in rat (dx) paw pressure test after 45 min at a dose of 50 ug intracerebroventricularly
Rattus norvegicus [13] = assay: Antihyperalgesic activity was evaluated in rat (dx) paw pressure test after 60 min at a dose of 50 ug intracerebroventricularly
Rattus norvegicus [14] = assay: Antihyperalgesic activity was evaluated in rat (sn) paw pressure test after 30 min at a dose of 50 ug intracerebroventricularly
Rattus norvegicus [15] = assay: Antihyperalgesic activity was evaluated in rat (sn) paw pressure test after 45 min at a dose of 50 ug intracerebroventricularly
Rattus norvegicus [16] = assay: Antihyperalgesic activity was evaluated in rat (sn) paw pressure test after 60 min at a dose of 50 ug intracerebroventricularly
[17] = molecular target: Voltage-dependent N-type calcium channel subunit alpha-1B (Rattus norvegicus) (UniProt Q02294); assay: In vitro antagonism of N-type calcium channels expressed in PC12 cells was determined as the increase in intracellular calcium influx
Chain of Voltage-dependent N-type calcium channel subunit alpha-1B (Rattus norvegicus) (Q02294 whole entry, looked up): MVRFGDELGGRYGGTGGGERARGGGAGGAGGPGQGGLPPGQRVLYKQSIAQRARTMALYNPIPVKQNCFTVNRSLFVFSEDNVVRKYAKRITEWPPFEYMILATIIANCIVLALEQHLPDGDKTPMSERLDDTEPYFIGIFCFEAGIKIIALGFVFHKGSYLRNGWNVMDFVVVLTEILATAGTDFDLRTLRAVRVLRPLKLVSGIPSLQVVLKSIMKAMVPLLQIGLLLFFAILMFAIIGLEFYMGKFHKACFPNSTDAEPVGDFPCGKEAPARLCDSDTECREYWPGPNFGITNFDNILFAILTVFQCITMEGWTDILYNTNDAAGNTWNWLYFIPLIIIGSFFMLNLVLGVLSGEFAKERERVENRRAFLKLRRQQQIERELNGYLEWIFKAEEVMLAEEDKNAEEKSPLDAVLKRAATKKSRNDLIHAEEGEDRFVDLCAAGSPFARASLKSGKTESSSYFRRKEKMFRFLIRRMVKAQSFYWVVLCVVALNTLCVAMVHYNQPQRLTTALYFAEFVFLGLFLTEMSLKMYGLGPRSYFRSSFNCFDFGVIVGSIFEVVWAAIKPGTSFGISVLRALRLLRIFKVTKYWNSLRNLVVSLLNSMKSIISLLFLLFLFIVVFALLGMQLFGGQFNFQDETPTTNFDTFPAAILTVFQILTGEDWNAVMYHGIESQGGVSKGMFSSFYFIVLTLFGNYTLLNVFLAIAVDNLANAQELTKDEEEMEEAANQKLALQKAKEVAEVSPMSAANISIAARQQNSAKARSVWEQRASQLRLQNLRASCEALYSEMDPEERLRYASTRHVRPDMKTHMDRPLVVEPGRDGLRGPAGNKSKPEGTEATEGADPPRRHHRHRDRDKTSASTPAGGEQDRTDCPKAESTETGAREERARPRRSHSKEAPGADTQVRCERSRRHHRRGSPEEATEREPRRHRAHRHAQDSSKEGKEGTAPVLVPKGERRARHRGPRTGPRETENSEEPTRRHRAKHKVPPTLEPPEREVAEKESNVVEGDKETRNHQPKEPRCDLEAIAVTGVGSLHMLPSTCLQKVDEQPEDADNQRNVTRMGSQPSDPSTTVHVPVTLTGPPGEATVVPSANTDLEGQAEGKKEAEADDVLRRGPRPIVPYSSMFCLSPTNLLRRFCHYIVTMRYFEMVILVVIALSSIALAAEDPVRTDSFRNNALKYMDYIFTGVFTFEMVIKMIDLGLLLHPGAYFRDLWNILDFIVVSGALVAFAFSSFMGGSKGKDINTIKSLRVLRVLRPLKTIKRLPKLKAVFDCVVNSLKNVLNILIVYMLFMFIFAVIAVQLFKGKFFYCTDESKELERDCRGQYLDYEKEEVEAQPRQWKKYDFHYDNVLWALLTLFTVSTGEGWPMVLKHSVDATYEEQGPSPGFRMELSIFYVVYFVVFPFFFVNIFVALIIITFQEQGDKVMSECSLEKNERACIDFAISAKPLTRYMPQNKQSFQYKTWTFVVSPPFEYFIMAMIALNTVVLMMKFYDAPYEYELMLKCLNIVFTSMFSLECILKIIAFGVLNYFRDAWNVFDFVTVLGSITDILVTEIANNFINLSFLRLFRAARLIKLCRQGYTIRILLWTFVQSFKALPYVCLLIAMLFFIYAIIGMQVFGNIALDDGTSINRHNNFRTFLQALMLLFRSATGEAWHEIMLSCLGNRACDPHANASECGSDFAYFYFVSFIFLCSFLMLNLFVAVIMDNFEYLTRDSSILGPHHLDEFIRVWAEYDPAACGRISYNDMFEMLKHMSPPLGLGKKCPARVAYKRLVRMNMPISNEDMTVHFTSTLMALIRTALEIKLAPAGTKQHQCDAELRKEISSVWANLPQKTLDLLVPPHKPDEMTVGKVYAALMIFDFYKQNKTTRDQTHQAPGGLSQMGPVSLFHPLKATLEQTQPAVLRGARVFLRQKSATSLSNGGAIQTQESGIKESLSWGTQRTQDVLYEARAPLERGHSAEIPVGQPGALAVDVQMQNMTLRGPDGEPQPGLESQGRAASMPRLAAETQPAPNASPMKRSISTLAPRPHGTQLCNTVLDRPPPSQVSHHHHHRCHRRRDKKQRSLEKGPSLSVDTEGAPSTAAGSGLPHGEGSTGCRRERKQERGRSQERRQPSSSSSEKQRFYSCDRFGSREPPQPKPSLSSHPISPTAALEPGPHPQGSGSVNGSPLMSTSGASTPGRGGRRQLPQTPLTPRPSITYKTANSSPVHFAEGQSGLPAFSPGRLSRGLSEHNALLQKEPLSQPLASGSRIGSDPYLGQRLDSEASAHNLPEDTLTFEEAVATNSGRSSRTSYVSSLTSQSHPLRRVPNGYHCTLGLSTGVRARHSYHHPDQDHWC

[18] = molecular target: Voltage-dependent N-type calcium channel subunit alpha-1B (Rattus norvegicus) (UniProt Q02294); assay: In vitro antagonism of N-type calcium channels expressed in PC12 cells was determined as the increase in intracellular calcium influx in the presence of 10 uM nifedipine
Mus musculus [19] = assay: Analgesic activity was evaluated in mouse hotplate test; expressed as licking latency after 30 min of treatment at a dose of 20 ug intracerebroventricularly; format: functional; procedure, shortened: as §1
Mus musculus [20] = assay: Analgesic activity was evaluated in mouse hotplate test; expressed as licking latency after 45 min of treatment at a dose of 20 ug intracerebroventricularly; format: functional; procedure, shortened: as §1
Mus musculus [21] = assay: Analgesic activity was evaluated in mouse hotplate test; expressed as licking latency after 15 min of treatment at a dose of 20 ug intracerebroventricularly; format: functional; procedure, shortened: as §1
Mus musculus [22] = assay: Analgesic activity was evaluated in mouse hotplate test; expressed as licking latency after 15 min of treatment at a dose of 30 ug intracerebroventricularly; format: functional; procedure, shortened: as §1
Mus musculus [23] = assay: Analgesic activity was evaluated in mouse hotplate test; expressed as licking latency after 30 min of treatment at a dose of 30 ug intracerebroventricularly; format: functional; procedure, shortened: as §1
Mus musculus [24] = assay: Analgesic activity was evaluated in mouse hotplate test; expressed as licking latency after 45 min of treatment at a dose of 30 ug intracerebroventricularly; format: functional; procedure, shortened: as §1
Rattus norvegicus [25] = assay: Antihyperalgesic activity was evaluated in rat (sn) paw pressure test after 30 min at a dose of 30 ug intracerebroventricularly
Rattus norvegicus [26] = assay: Antihyperalgesic activity was evaluated in rat (dx) paw pressure test after 30 min at a dose of 30 ug intracerebroventricularly
Rattus norvegicus [27] = assay: Antihyperalgesic activity was evaluated in rat (dx) paw pressure test after 45 min at a dose of 30 ug intracerebroventricularly
Rattus norvegicus [28] = assay: Antihyperalgesic activity was evaluated in rat (dx) paw pressure test after 60 min at a dose of 30 ug intracerebroventricularly
Rattus norvegicus [29] = assay: Antihyperalgesic activity was evaluated in rat (sn) paw pressure test after 45 min at a dose of 30 ug intracerebroventricularly
Rattus norvegicus [30] = assay: Antihyperalgesic activity was evaluated in rat (sn) paw pressure test after 60 min at a dose of 30 ug intracerebroventricularly
Mus musculus [31] = assay: Analgesic activity was evaluated in mouse hotplate test; expressed as licking latency after 30 min of treatment at a dose of 10 ug intracerebroventricularly; format: functional; procedure, shortened: as §1
Mus musculus [32] = assay: Analgesic activity was evaluated in mouse hotplate test; expressed as licking latency after 45 min of treatment at a dose of 10 ug intracerebroventricularly; format: functional; procedure, shortened: as §1
Mus musculus [33] = assay: Analgesic activity was evaluated in mouse hotplate test; expressed as licking latency after 15 min of treatment at a dose of 10 ug intracerebroventricularly; format: functional; procedure, shortened: as §1
Rattus norvegicus [34] = assay: Antihyperalgesic activity was evaluated in rat (dx) paw pressure test after 30 min at a dose of 10 ug intracerebroventricularly
Rattus norvegicus [35] = assay: Antihyperalgesic activity was evaluated in rat (dx) paw pressure test after 45 min at a dose of 10 ug intracerebroventricularly
Rattus norvegicus [36] = assay: Antihyperalgesic activity was evaluated in rat (dx) paw pressure test after 60 min at a dose of 10 ug intracerebroventricularly
Rattus norvegicus [37] = assay: Antihyperalgesic activity was evaluated in rat (sn) paw pressure test after 30 min at a dose of 10 ug intracerebroventricularly
Rattus norvegicus [38] = assay: Antihyperalgesic activity was evaluated in rat (sn) paw pressure test after 45 min at a dose of 10 ug intracerebroventricularly
Rattus norvegicus [39] = assay: Antihyperalgesic activity was evaluated in rat (sn) paw pressure test after 60 min at a dose of 10 ug intracerebroventricularly

In the case of `Cl.O=C(CCC(c1ccc(F)cc1)c1ccc(F)cc1)NC1CCN(CCO)CC1`, the Latency (Mus musculus [1]) is reported as 16.8 s, the Efficacy (Mus musculus [2]) is reported as 0% and the Latency (Mus musculus [3]) is reported as 17.3 s. It also gave a Latency (Mus musculus [4]) of 16.9 s.
`COc1ccc(CCN2CCC(NCCCC(C#N)(c3ccc(OC)c(OC)c3)C(C)C)CC2)cc1OC.Cl` (stereo unspecified) gave a Latency (Mus musculus [1]) of 18.3 s, an Efficacy (Mus musculus [2]) of 0% and a Latency (Mus musculus [3]) of 15.4 s. The Latency (Mus musculus [4]) was 17.7 s.
In the case of `CCCCN1CCC(NCCCC(C#N)(c2ccc(OC)c(OC)c2)C(C)C)CC1.Cl` (stereo unspecified), the Latency (Mus musculus [5]) is reported as 21.6 s, the Efficacy (Mus musculus [2]) is reported as 47% and the Latency (Mus musculus [6]) is reported as 20.5 s. It also gave a Latency (Mus musculus [7]) of 19 s.
Compound `COc1ccc(C(C#N)(CCCN2CCC(NCCOc3ccccc3)CC2)C(C)C)cc1OC.O=C(O)C(=O)O` (stereo unspecified) has an Efficacy (Mus musculus [2]) of 61%, a Latency (Mus musculus [8]) of 22.3 s and a Latency (Mus musculus [9]) of 20.8 s. For the same compound, the Latency (Mus musculus [10]) was 18.9 s, the Activity (Rattus norvegicus [11]) was 61.7 g and the Activity (Rattus norvegicus [12]) was 58.3 g. The Activity (Rattus norvegicus [13]) was 54.8 g, the Activity (Rattus norvegicus [14]) was 59.5 g and the Activity (Rattus norvegicus [15]) was 64.7 g. The Activity (Rattus norvegicus [16]) was 60.6 g, the IC50 [17] was 700 nM and the IC50 [18] was 400 nM.
`COc1ccc(CCNC2CCN(Cc3ccccc3)CC2)cc1OC.Cl` showed an Efficacy (Mus musculus [2]) of 0%, a Latency (Mus musculus [8]) of 15.5 s and a Latency (Mus musculus [9]) of 16.7 s. The Latency (Mus musculus [10]) was 15.3 s.
`COc1ccc(C(C#N)(CCCNC2CCN(C/C=C/c3ccccc3)CC2)C(C)C)cc1OC.Cl` (stereo unspecified) was tested, and the Latency (Mus musculus [19]) was 20.2 s, the Efficacy (Mus musculus [2]) was 69% and the Latency (Mus musculus [20]) was 16.2 s. It also gave a Latency (Mus musculus [21]) of 24.3 s.
Compound `CCCCNC1CCN(C(=O)CCC(C#N)(c2ccc(OC)c(OC)c2)C(C)C)CC1.Cl` (stereo unspecified) has a Latency (Mus musculus [22]) of 18.7 s, a Latency (Mus musculus [23]) of 17.4 s and an Efficacy (Mus musculus [2]) of 0%. It also gave a Latency (Mus musculus [24]) of 17 s, an Activity (Rattus norvegicus [25]) of 65 g and an Activity (Rattus norvegicus [26]) of 28.4 g. For the same compound, the Activity (Rattus norvegicus [27]) was 26.7 g, the Activity (Rattus norvegicus [28]) was 32 g and the Activity (Rattus norvegicus [29]) was 56.9 g. It also gave an Activity (Rattus norvegicus [30]) of 59.3 g.
`CCCCNC1CCN(CCCC(c2ccccc2)c2ccccc2)CC1.O=C(O)C(=O)O` was tested, and the Latency (Mus musculus [31]) was 22.4 s, the Efficacy (Mus musculus [2]) was 64% and the Latency (Mus musculus [32]) was 15.8 s. The Latency (Mus musculus [33]) was 22.6 s, the Activity (Rattus norvegicus [34]) was 50.3 g and the Activity (Rattus norvegicus [35]) was 52.6 g. The Activity (Rattus norvegicus [36]) was 46.5 g, the Activity (Rattus norvegicus [37]) was 57.5 g and the Activity (Rattus norvegicus [38]) was 61.2 g. It also gave an Activity (Rattus norvegicus [39]) of 63 g.
Compound `COc1ccc(CCNC2CCN(C(=O)CCC(C#N)(c3ccc(OC)c(OC)c3)C(C)C)CC2)cc1OC.O=C(O)C(=O)O` (stereo unspecified) has a Latency (Mus musculus [31]) of 18.8 s, an Efficacy (Mus musculus [2]) of 0% and a Latency (Mus musculus [32]) of 17.3 s. It also gave a Latency (Mus musculus [33]) of 16.5 s.
